Assays:
[1] = Cytotoxicity against human 518A2 cells assessed as cell viability after 96 hrs by SRB assay; format: functional, cell-based; conditions: Homo sapiens, 518A2, 96 h
[2] = Solubility of the compound in water/DMSO mixture; format: physicochemical; conditions: water/DMSO mixture; read-out: solubility
Summary of the method: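 Solubility was measured in water/DMSO (95:5, v/v) by HPLC with UV/vis detection.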

[3] = tested on: MCF7; experiment: Cytotoxicity against human MCF7 cells assessed as cell viability after 96 hrs by SRB assay; format: functional, cell-based; conditions: Homo sapiens, MCF7, 96 h
[4] = tested on: A549; experiment: Cytotoxicity against human A549 cells assessed as cell viability after 96 hrs by SRB assay; format: functional, cell-based; conditions: Homo sapiens, A549, 96 h
[5] = tested on: SW-1736; experiment: Cytotoxicity against human SW1736 cells assessed as cell viability after 96 hrs by SRB assay; format: functional, cell-based; conditions: Homo sapiens, SW-1736, 96 h
[6] = tested on: A2780; experiment: Cytotoxicity against human A2780 cells assessed as cell viability after 96 hrs by SRB assay; format: functional, cell-based; conditions: Homo sapiens, A2780, 96 h
[7] = tested on: NIH3T3; experiment: Cytotoxicity against mouse NIH/3T3 cells assessed as cell viability after 96 hrs by SRB assay; format: cell-based; conditions: NIH3T3, 96 h
[8] = tested on: DLD-1; experiment: Cytotoxicity against human DLD1 cells assessed as cell viability after 96 hrs by SRB assay; format: functional, cell-based; conditions: Homo sapiens, DLD-1, 96 h
[9] = tested on: 8505C; experiment: Cytotoxicity against human 8505C cells assessed as cell viability after 96 hrs by SRB assay; format: functional, cell-based; conditions: Homo sapiens, 8505C, 96 h
[10] = tested on: A549; experiment: Induction of apoptosis in human A549 cells assessed as early apoptotic cells at 5 uM after 6 hrs by annexin V/propidium iodide staining-based FACS flow cytometric analysis relative to control; format: functional
Summary of the method: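 A549 cells incubated 6 h with compound, then analysed by FACS annexin V/propidium iodide assay. Phosphatidylserine translocation to the outer membrane was taken as the early-apoptosis marker. Cells were scored as percentage dying by necrosis versus programmed cell death. Betulinic acid and maslinic acid were the reference standards.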

[11] = Cytotoxicity against human A253 cells assessed as cell viability after 96 hrs by SRB assay; format: functional, cell-based; conditions: Homo sapiens, A253, 96 h
[12] = Cytotoxicity against human Lipo cells assessed as cell viability after 96 hrs by SRB assay; format: functional, cell-based; conditions: Homo sapiens, Lipo, 96 h

Work on `C=C(C)[C@@H]1CC[C@]2([C@H](O)C#CCN3CCOCC3)CC[C@]3(C)[C@H](CC[C@@H]4[C@@]5(C)CC[C@H](OC(C)=O)C(C)(C)[C@@H]5CC[C@]43C)[C@@H]12.Cl` yielded an IC50 [1] of 7 µM, a solubility [2] of 192 µg/mL and an IC50 [3] of 7.7 µM. For the same molecule, the IC50 [4] was 7.6 µM, the IC50 [5] was 8.9 µM and the IC50 [6] was 4.1 µM. For the same molecule, the IC50 [7] was 7.2 µM, the IC50 [8] was 5 µM and the IC50 [9] was 7.2 µM. For the same molecule, the Activity [10] was over 90%, the IC50 [11] was 5.2 µM and the IC50 [12] was 2.4 µM.

From ChEMBL document CHEMBL2321859, “Cytotoxic betulin-derived hydroxypropargylamines trigger apoptosis” (Bioorg Med Chem, 2013)
